In ChEMBL document CHEMBL1128540, “Synthesis and quantitative structure-activity relationships of dequalinium analogues as K+ channel blockers: investigation into the role of the substituent at position 4 of the quinoline ring” (J Med Chem, 1995):

How the values were obtained:
[1] = molecular target: Small conductance calcium-activated potassium channel (Rattus norvegicus, UniProt P70604+P70606+P70605); test: The SKCa-blocking action was assessed by its ability to inhibit the after hyperpolarization (AHP) in cultured rat sympathetic neurones; assay type: functional, cell-based; conditions: sympathetic neuron
Procedure, shortened: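 SKCa block was read as inhibition of the after-hyperpolarization following action potentials in cultured rat sympathetic neurones. Each compound was tested at two to four concentrations on at least three cells, and IC50 was taken for 50% AHP inhibition. Concentrations above 10–30 μM were generally avoided. Dequalinium was included as reference in each series.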

[2] = Equieffective molar ratio(EMR) to that of the dequalinium, causing 50% inhibition of AHP(action potential).; assay type: functional
Procedure, shortened: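 AHP inhibition in cultured rat sympathetic neurones. Each compound was tested at two to four concentrations on at least three cells, with dequalinium run as reference in the same series (one to three compounds per series). EMR is the ratio of test compound to dequalinium concentration giving 50% AHP inhibition within the same experiment. Test concentrations above 10–30 μM were generally avoided.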

Question: What does the source list for `Cc1cc(N)c2ccccc2[n+]1CCCCCCCCCC[n+]1c(C)cc(N)c2ccccc21.[Cl-].[Cl-]` [DEQUALINIUM CHLORIDE]?
Answer: IC50 [1]: 0.74 µM; EMR [2]: 1

Question: For `Nc1cc[n+](CCCCCCCCCC[n+]2ccc(N)c3ccccc32)c2ccccc12`, which IC50 [1] is on record?
Answer: 1.4 µM

Question: What about the EMR [2] of the same molecule?
Answer: 1.3

Question: For `c1ccc(CNc2cc[n+](CCCCCCCCCC[n+]3ccc(NCc4ccccc4)c4ccccc43)c3ccccc23)cc1`, which IC50 [1] is on record?
Answer: 0.52 µM

Question: What about the EMR [2] of the same molecule?
Answer: 0.7

Question: Which IC50 [1] does the source give for `Nc1c2c([n+](CCCCCCCCCC[n+]3c4c(c(N)c5ccccc53)CCCC4)c3ccccc13)CCCC2` here?
Answer: 1 µM

Question: And the EMR [2]?
Answer: 0.9

Question: Which results are given for `CN(C)c1cc[n+](CCCCCCCCCC[n+]2ccc(N(C)C)c3ccccc32)c2ccccc12`?
Answer: IC50 [1]: 1.4 µM; EMR [2]: 1.4

Question: With `CC(=O)Nc1cc[n+](CCCCCCCCCC[n+]2ccc(NC(C)=O)c3ccccc32)c2ccccc12` as the molecule, how does the IC50 [1] read?
Answer: 4.5 µM

Question: What about the EMR [2] of the same molecule?
Answer: 5.5

Question: With `Cc1cc[n+](CCCCCCCCCC[n+]2ccc(C)c3ccccc32)c2ccccc12` as the molecule, how does the IC50 [1] read?
Answer: 14.5 µM

Question: What about the EMR [2] of the same molecule?
Answer: 26

Question: Which IC50 [1] does the source give for `Nc1ccc2c(NCc3ccccc3)cc[n+](CCCCCCCCCC[n+]3ccc(NCc4ccccc4)c4ccc(N)cc43)c2c1` here?
Answer: 0.5 µM

Question: What about the EMR [2] of the same molecule?
Answer: 0.9

Question: What does the source list for `c1ccc2c(c1)ccc[n+]2CCCCCCCCCC[n+]1cccc2ccccc21`?
Answer: IC50 [1]: 21 µM; EMR [2]: 15

Question: For `COc1cc2c3cc1Oc1cc(ccc1O)C[C@@H]1c4c(cc(OC)c(O)c4Oc4ccc(cc4)C[C@@H]3N(C)CC2)CC[N+]1(C)C.[Cl-]`, which IC50 [1] is on record?
Answer: 7.5 µM

Question: For `c1ccc(Nc2cc[n+](CCCCCCCCCC[n+]3ccc(Nc4ccccc4)c4ccccc43)c3ccccc23)cc1`, which IC50 [1] is on record?
Answer: 2.4 µM

Question: And the EMR [2]?
Answer: 3.4

Question: What does the source list for `[O-]c1cc[n+](CCCCCCCCCC[n+]2ccc([O-])c3ccccc32)c2ccccc12`?
Answer: IC50 [1]: > 10 µM; EMR [2]: > 10

Question: For `CN(c1ccccc1)c1cc[n+](CCCCCCCCCC[n+]2ccc(N(C)c3ccccc3)c3ccccc32)c2ccccc12`, which IC50 [1] is on record?
Answer: 1.4 µM

Question: What about the EMR [2] of the same molecule?
Answer: 1.7

Question: For `COc1cc(OC)c(CNc2cc[n+](CCCCCCCCCC[n+]3ccc(NCc4c(OC)cc(OC)cc4OC)c4ccccc43)c3ccccc23)c(OC)c1`, which IC50 [1] is on record?
Answer: 0.6 µM

Question: And the EMR [2]?
Answer: 1

Question: Which IC50 [1] does the source give for `CC(=O)O[C@H]1C[C@@H]2CC[C@@H]3[C@H](CC[C@@]4(C)[C@H]3C[C@H]([N+]3(C)CCCCC3)[C@@H]4OC(C)=O)[C@@]2(C)C[C@@H]1[N+]1(C)CCCCC1.[Br-].[Br-]` [PANCURONIUM BROMIDE] here?
Answer: 6.8 µM

Question: Which results are given for `c1ccc(Oc2cc[n+](CCCCCCCCCC[n+]3ccc(Oc4ccccc4)c4ccccc43)c3ccccc23)cc1`?
Answer: IC50 [1]: 2.7 µM; EMR [2]: 6.5
